Shown is part of a subset that was picked to be rich in hits.
Lung fibro prol = antiproliferative effect on LL 47 fibroblasts – human, LL 47 cells, CellTiter-Glo luminescence, primary screen | viability, % at 10 µM | LL 47 human lung fibroblast viability, ATP luminescence; active compounds read low | 85,000 tested, 1.1% active;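 active means viability at or below 50% in the single dose screen; inactive means viability above 50%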;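 further: compound exposure lasted 72 h before the ATP readout; 100% = median luminescence of untreated cell-only wells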
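test system = LL 47 human lung fibroblasts | amount = 1,150 fibroblasts seeded per well | medium = 15% FBS in IMEM | times = overnight cell rest, 72 h compound treatment at 37 °C | measured by = CellTiter-Glo luminescence measuring cellular ATP | read-out = viability percentage against median untreated-cell control | benchmarks = cell-only wells, no compound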
HCT116 bCat-KO = primary screen for growth suppressors in beta-catenin knockout HCT116 cells (colon tumor, human); viability, % at 10 µM; 140,000 tested, 1.5% active; HCT116 beta-catenin knockout viability, CellTiter-Glo, 60 h; active compounds read low;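 active means viability at or under a set limit, the compound median less 4 SD, cut at about 6% in these data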;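 further: 0% = Hyamine 1622 control at 20 µM and 100% = untreated cell control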
HUVEC inhibit = inhibitors of HUVEC proliferation, primary screen, cell-based, 384-well; AID 648, 2007; CellTiter-Glo luminescence, 72 h; active compounds read low; viability, % at 10 µM (by protocol); 86,000 tested, 1.1% active;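 active means viability at or below 30%; inactive means viability above 30%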;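 further: 100% = median luminescence of DMSO-only cell control wells on each plate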
H69AR inhibit = proliferation blockers of H69AR lung cancer cells, primary screen, cell-based, human, 86K library | H69AR lung tumor viability, ATP luminescence, 72 h; active compounds read low | viability, % at 10 µM | 85,000 tested, 6% active | AID 598, 2007;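 active means viability at or below 40%; inactive means viability above 40%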;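 further: multidrug resistant small cell line overexpressing MRP-1 efflux transporter; 100% = mean luminescence of untreated control wells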
HCT116 PTEN-null = growth suppression of PTEN-null HCT116, primary screen, cell-based, CellTiter-Glo; 140,000 tested, 1.2% active; HCT116 PTEN-null viability, 60 h; active compounds read low; viability, % at 10 µM;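 active means viability at or below a set limit, 4 SD under the median of all tested compounds, cut at about 3.7% in these data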;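 further: PTEN knockout HCT116 line with beta catenin targeted HCT116 as companion control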
* hit, by the source's call; . = not tested or not shown.

SMILES	Lung fibro prol	HCT116 bCat-KO	HUVEC inhibit	H69AR inhibit	HCT116 PTEN-null
COc1ccc(OCCn2c(NC(=O)c3ccco3)nc3ccccc32)cc1	58.9	62.6	77.6	39.4*	38.0
CC(=O)N1CCC(N(C(=O)Nc2c(F)cccc2F)C(C)C)CC1	94.5	100.8	107.0	103.9	94.2
O=C(Nc1ccc2nc(-c3cccs3)[nH]c2c1)c1cccs1	91.7	77.6	61.3	39.1*	70.8
Cc1nc2ccccc2c(=O)n1/N=C/c1c(O)ccc2oc3c(c12)CCCC3	63.6	4.9*	77.1	65.0	3.0*
CC(C)(C)Nc1nc(NC(C)(C)C)nc(-n2ccnc2)n1	90.0	90.7	97.7	30.7*	84.0
Cc1cc(C)n(-c2nc(NC(C)(C)C)nc(NC(C)(C)C)n2)n1	.	4.6*	.	.	11.6
CC(=O)Nc1ccccc1N(C)S(=O)(=O)c1ccc(C)cc1	101.0	54.2	80.5	36.5*	47.9
S=C(Nc1ccccc1)Nc1nc2ccccc2n1CCOc1ccccc1	.	1.6*	.	.	1.2*
Cc1cc(C)n2nc(SCc3cc(=O)n4c(C)cccc4n3)nc2n1	94.9	.	100.0	88.1	.
CCCn1c(SCC(=O)c2ccc3c(c2)NC(=O)CO3)nc2ccccc21	.	4.6*	.	.	27.9
CC(=O)c1ccccc1Oc1nc(CN2CCOCC2)nc2scc(-c3cccs3)c12	.	60.7	75.0	29.5*	56.6
O=c1nc2scc(-c3ccccc3)n2c2ccccc12	95.5	97.2	93.2	74.3	108.2
Cc1ccc(-c2nc(C)sc2CC(=O)Nc2cccc(C)c2C)cc1	.	83.9	.	.	87.7
COc1cc2c(cc1NC(=O)CSc1cccc[n+]1[O-])oc1ccccc12	.	69.6	.	.	76.2
Cc1ccccc1OCc1nnc(SCC(=O)Nc2ccc3nc(SCC(=O)Nc4ccccc4)sc3c2)n1C	.	59.5	.	.	64.0
Cn1cnnc1SCC(=O)c1cc2ccccc2oc1=O	89.3	92.9	88.4	76.5	90.8
CCOC(=O)c1c(C)nc2c(c(SC)nn2-c2ccccc2)c1N	.	96.4	.	.	86.0
COc1ccc(C(C)C)cc1S(=O)(=O)n1ccnc1C	.	92.8	.	.	94.3
Cc1ccc2nc(/C(C#N)=C\c3ccc([N+](=O)[O-])o3)[nH]c2c1	.	1.9*	.	.	1.5*
CCn1cc([N+](=O)[O-])c(C(=O)Nc2nc(-c3ccc(C)c(C)c3)c(C)s2)n1	.	87.8	.	.	70.1
Cc1ccc(C(=C2C3C=CC2C2C(=O)NC(=O)C32)c2ccc(C)cc2)cc1 (configuration not stated)	96.8	88.1	96.6	82.8	88.6
OCc1ccccc1N=c1ssnc1Cl	97.2	100.7	96.3	59.9	94.5
CCOc1ccc2nc(NC(=O)CSC3=NCCS3)sc2c1	92.1	83.6	58.9	1.1*	80.9
O=C(CC1Nc2ccccc2NC1=O)Nc1cc(Cl)cc(Cl)c1 (configuration not stated)	100.9	1.9*	75.0	44.3	3.6*
CCOC(=O)c1ccc(Nc2cc(C)nc(C)c2C(=O)OCC)cc1	93.1	77.7	88.7	90.1	79.4
CCOC(=O)c1[nH]c(C)c(C(=O)Nc2cccc(Cl)c2C)c1C	80.7	30.0	46.3	15.3*	24.1
O=C(CSc1ccc2ccccc2c1)Nc1ncccn1	.	96.6	.	.	94.4
COc1ccc(CCNC(=O)CCC(=O)Nc2nnc(C(C)C)s2)cc1OC	.	90.1	.	.	98.7

Assay outcomes (PubChem)
